This passage reports yeast fitness results from the RNAGym collection of RNA variant scans (doi:10.1126/science.aae0568).

Variants at the floor of the assay were thinned out.

B1: tRNA (parent)
chain: GUUCCGUUGGCGUAAUGGUAACGCGUCUCCCUCCUAAGGAGAAGACUGCGGGUUCGAGUCCCGUACGGAACG

This series covers variants of B1. Description: yeast fitness relative to wild type (ratio to wild type); higher = fitter; tRNA-Arg(CCU), competitive growth, 37 C, YPD. The procedure, abridged: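 A pool of Saccharomyces cerevisiae strains, each with a tRNA-Arg(CCU) gene variant at the native genomic locus, was competed in YPD at 37°C for 24 hours across six parallel replicates. The variants had been chemically synthesised at a 3% per-site mutation rate over 69 sites, and gene amplicons before and after competition were read by 100-nucleotide paired-end sequencing. Darwinian fitness relative to wild type rested on changes in genotype frequencies. Genotypes required ≥ 100 starting reads, and estimates < 0.5 were set to 0.5.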
On to C49G U64G A65G A70U, for which the yeast fitness turned out to be 0.683.
With U3G A43G, the yeast fitness worked out at 0.936.
For U3A G6A G25C A43C, the yeast fitness was found to be 0.614.
For U13A A21C C24A G25C C66G, the yeast fitness is 0.512.
To G9A A20G A21U belongs 0.57.
Regarding U2G C30G C62G, the yeast fitness was determined as 0.591.
For the variant U16C G18C C24U A40U C55U U59A, the yeast fitness was ≤ 0.5.
Regarding A14U A21C U54G, the yeast fitness is ≤ 0.5.
With C5A G18A, the yeast fitness worked out at 0.818.
Under U2G U28A stands 0.645; under A20G C27A C31A C61U, ≤ 0.5.
To G17C A36G C49U C66U A69C belongs 0.598.
As for G9A C49U A69U, the yeast fitness came to 0.785.
To A15U C22G G52A belongs ≤ 0.5; to C34G G58C A69C, 0.576.
Under U28A U35G C62A stands ≤ 0.5; under U19A C24G, 0.633; under G9A A21G C29G C31A C34G, ≤ 0.5.
As for C27A C34G A40G, the yeast fitness was found to be 0.666.
Under G12A C31U stands 0.919; under U2G A14C A42C C49U A65C, ≤ 0.5.
To C49U C55U A69C belongs 0.665; to C11A G25C C29U A65C A70U, 0.541; to A36C G50A, 0.608.
Consider C4U C34G G52U, for which the yeast fitness turned out to be 0.62.
Under G6A C11U C62A A65U C66U stands ≤ 0.5; under C4U U59C C61A, ≤ 0.5.
In the case of U3C C22A U47A A70G, the yeast fitness was ≤ 0.5.
On to U26A A43U A65U, for which the yeast fitness is 0.618.
To U2A A40G A43U A45C A57G A65C belongs ≤ 0.5; to C22U U26A C34A A37U G48C, 0.799; to G12C A14G C22U U54C C61U, ≤ 0.5.
Under U3C C4U U35C A70U stands 0.544.
Under G39C stands 0.93; under U7C A15C, 0.639; under G23C A36U C46G C60U, 0.591.
In the case of U16A C34A A40U G44A, the yeast fitness was ≤ 0.5.
As for G10A A15U A36U A70C, the yeast fitness is ≤ 0.5.
Under G6A A40U C55G G63C stands ≤ 0.5.
To C11U G18C C31A belongs ≤ 0.5.
To C27G C30U C66U belongs ≤ 0.5; to C5U U8A G38C A42C G63A, 0.534; to G48A A70U, 1.04.
Consider C11U A15C C27A G39C G67U, for which the yeast fitness was ≤ 0.5.
Under A20G A43C A57U stands 0.538; under U3A G12A U19A G38C G48A, ≤ 0.5; under C27U U28C A45C, 0.773.
With U13A A20C, the yeast fitness was 0.715.
Take C62U U64A: the yeast fitness was 0.735.
For the variant G41A U47C, the yeast fitness stood at 0.931.
Regarding G6C G18C A21G A40U U47A C49U C61U A70G, the yeast fitness is ≤ 0.5.
For A14C A15C G25C A57C C62G A69G, the yeast fitness was ≤ 0.5.
To A14G G52C C66G belongs 0.619; to U19C C46A A57C A70C, ≤ 0.5.
To U7A C27A G50C belongs ≤ 0.5.
Under C11G C27G stands ≤ 0.5.
Turning to U2G C33A C49G, the yeast fitness was ≤ 0.5.
For the variant A20G G25A, the yeast fitness was determined as 0.904.
To C29U C31U belongs 0.846.
Under C46G G56A A57C C61U stands 0.575.
For G6A C34G A37U C49G, the yeast fitness amounted to 0.532.
Consider C34G U47G, for which the yeast fitness amounted to 0.561.
To U2A A69C belongs 0.959; to A15U A20G U35C G48U C55G, ≤ 0.5.
Under U35A A45C stands 0.576; under U13A A14C C22A U54C, ≤ 0.5; under C4A C30U C55U, ≤ 0.5.
On to A15C A40C C49G, for which the yeast fitness was ≤ 0.5.
Under U19C U26C G44A stands 0.521; under C60A C62G A70C, ≤ 0.5.
Under A14C A45U G48A C66G stands ≤ 0.5; under U28G C60G, 0.603.
Under C29U U32A A69U stands 0.6.
Regarding C29U G38A G48C C62G, the yeast fitness turned out to be 0.525.
Under U2A U8C stands 1.01; under A14G A15U U32G C34G U47C G63C, ≤ 0.5; under C4G A14C G51C, ≤ 0.5.
Under A43C C49A stands 0.631; under A21G C24U, 0.989.
Under C31U C33A G50A G68U stands 0.596; under C61G C62A, 0.503; under U13C C22G G68U, ≤ 0.5.
For the variant G12C A14C U26C A40G C66U A69U, the yeast fitness turned out to be 0.598.
Turning to C5A A15U A69C, the yeast fitness is ≤ 0.5.
To C5U U7A A14G belongs 0.538.
For the variant C27U U47G G50A, the yeast fitness is ≤ 0.5.
In the case of C11G A15U A36U, the yeast fitness is ≤ 0.5.
To C27G A37C G48C C55A G63A belongs 0.526; to C5G C29U G44C, ≤ 0.5.
To A36U A65U G67A A70G belongs ≤ 0.5; to A40U U64C A70U, 0.727; to C29A A65U G67A, 0.5.
Under C5U C11A A20C C22G C30U C31G C61A stands 0.543; under G38A C62U A69C, 0.717; under U26C A42U, 1.01.
On to U2A A15U G38C G39A A43C C60G A65C, for which the yeast fitness was ≤ 0.5.
To U16A C27G belongs 0.548.
C5A C29U C66U: the yeast fitness stood at 0.581.
Turning to A42U C49U G51A, the yeast fitness was found to be 0.665.
Regarding U8C G51C G58C, the yeast fitness was ≤ 0.5.
As for C4A C24A A42G, the yeast fitness is 0.603.
Under G9A G50A C55U stands 0.59; under C5U U7A C62A A69G A70G, ≤ 0.5; under U32A A42C G63C A65U C66U, ≤ 0.5.
To G10A C29G U53A G56C C62G A69C belongs ≤ 0.5; to G6A C66U, 1.03.
Under G9C U28C G44C U54C stands ≤ 0.5.
On to C5G U8C A15G C29A G39A, for which the yeast fitness is ≤ 0.5.
With U7C C22G A40U A69C, the yeast fitness was 0.574.
Under C31G C34U A40C stands 0.526; under U13G A14U G17A, ≤ 0.5.
Regarding U16C A40U A57C A70U, the yeast fitness came out at 0.585.
On to U3C C11U A36C A65C C66U, for which the yeast fitness is ≤ 0.5.
For G6A A20G A36G C49G, the yeast fitness is ≤ 0.5.
Consider C5A C46U U59C, for which the yeast fitness was 0.728.
Under G6C U16C G41C G51A C55U stands ≤ 0.5; under C5A G12C G18C C30A C31G U54G A65G, ≤ 0.5; under C11A A57U, ≤ 0.5.
With G17A C31U U54G, the yeast fitness is 0.639.
Consider U26C U32C A70G, for which the yeast fitness was 0.659.
For C22U C60G U64G, the yeast fitness is ≤ 0.5.
On to A14C C24U C31U U53C C61G, for which the yeast fitness was ≤ 0.5.
G17C C24A U47A: the yeast fitness is ≤ 0.5.
Take C11A U19C C60U: the yeast fitness is ≤ 0.5.
As for U32G C61U A69C, the yeast fitness came to 0.746.
As for G6C C62U, the yeast fitness came to 0.879.
As for A40G A43U C46G C49G C62U, the yeast fitness came out at 0.532.
With U26A A37G U64A, the yeast fitness was ≤ 0.5.
As to C4G A20G C30G G58A, the yeast fitness is ≤ 0.5.
Under G9A G12C G25C C30G C31A G50A G51C stands ≤ 0.5; under C11G G23C G25A, 0.977; under G25A G41A C49U A69U, 0.574.
Under C29G C34G stands 0.563.
As for G25A G44C G52A C62G A69G, the yeast fitness is ≤ 0.5.
To G12C A40G G58C C61G A65C belongs ≤ 0.5; to A15C G17A U28A, 0.675; to C11U G48U, 0.853.
To C4U A37G G39C belongs ≤ 0.5.
Turning to A14U U16G U19A G56A G67A, the yeast fitness is ≤ 0.5.
Under U13A C22U C66U stands 0.534; under C29U U35C, 0.95; under C27G C30G C49U C60U G63C, 0.678.
To G9C A20C C27U G39A G56A G58C belongs ≤ 0.5.
Regarding C22G G41C A65U, the yeast fitness was ≤ 0.5.
Consider U2G A21G A40G, for which the yeast fitness is ≤ 0.5.
Consider C5U G44A, for which the yeast fitness was 1.08.
To U2A C31G A65G belongs 0.642.
Under C27U C46U G48A A69C stands 0.696; under A37G G52C A70U, 0.552.
On to C11A C24U U32A U35C, for which the yeast fitness is 0.566.
To A15U C27U A36G G56C belongs ≤ 0.5; to U19C A20C C31G G67A, ≤ 0.5.
As to U3C A15C A36U, the yeast fitness is ≤ 0.5.
To U7G A69C belongs 0.851; to U28A C55A, 0.52.
To U16A A36U belongs 0.552; to C24A C60G, 0.51.
Under C5A U13A U32C U35A U59C A70U stands 0.547; under U19A C27U A43U C55U, ≤ 0.5.
Regarding G9C A14C C66U, the yeast fitness was ≤ 0.5.
With C4G A15U, the yeast fitness is 0.824.
Under U8G G9C G68A stands ≤ 0.5.
Take C5G U59G G63A: the yeast fitness was found to be 0.526.
In the case of U3A G9A U19A G44C G68C, the yeast fitness is ≤ 0.5.
Under A43C U59C stands 0.828.
With C27G A45U C55A, the yeast fitness was ≤ 0.5.
Turning to C5A G9C A36U G50A U59G, the yeast fitness was 0.542.
